The results in this text go back to ChEMBL document CHEMBL4359825, “Synthesis of novel S-linked dihydroartemisinin derivatives and evaluation of their anticancer activity” (Eur J Med Chem, 2019).

One assay deals with LNCaP. Nature of the assay: Anticancer activity against human LNCAP cells assessed as cell viability measured after 72 hrs by MTT assay (reference value: 100 +/- 5.0 %). In kind it is functional. More on the design: concentration or dose not given beside the values.
Assay [1] has as its system PC-3. Nature of the assay: Anticancer activity against human PC3 cells assessed as cell viability measured after 72 hrs by MTT assay (reference value: 100 +/- 18.8 %). In kind it is functional. Set-up: concentration or dose not given beside the values.
Another assay deals with A-431. As to the kind of experiment: Anticancer activity against human A431 cells assessed as cell viability measured after 72 hrs by MTT assay (reference value: 100 +/- 11.7 %). Format: functional. More on the design: concentration or dose not given beside the values.
For another assay, the system named is A549. Nature of the assay: Anticancer activity against human A549 cells assessed as cell viability measured after 72 hrs by MTT assay (reference value: 100 +/- 9.6 %). In kind it is functional. More on the design: concentration or dose not given beside the values.
Assay [2] relates to PC-3. Nature of the assay: Anticancer activity against human PC3 cells assessed as reduction in cell viability measured after 72 hrs by MTT assay. Format: functional, cell-based. The settings on record: PC-3, 72 h.
In a further assay the test system is HepG2. As to the kind of experiment: Anticancer activity against human HepG2 cells assessed as reduction in cell viability measured after 72 hrs by MTT assay. Format: functional, cell-based. The settings on record: HepG2, 72 h.
The test system of another assay is MDA-MB-231. As to the kind of experiment: Anticancer activity against human MDA-MB-231 cells assessed as reduction in cell viability measured after 72 hrs by MTT assay. In kind it is functional, cell-based. Particulars: MDA-MB-231, 72 h.
Assay [3] relates to PC-3. Nature of the assay: Antiproliferative activity against human PC3 cells assessed as reduction in cell viability at 1 to 10 uM incubated for 72 hrs by MTT assay. Format: functional, cell-based.
Assay [4] has as its system PC-3. As to the kind of experiment: Anticlonogenic activity against human PC3 cells assessed as reduction in colony formation incubated for 72 hrs supplemented with fresh medium containing measured after 15 days by colony formation assay. In kind it is functional, cell-based. An outline of the steps: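 Clonogenic assay: PC-3 seeded at 500 cells/well in six-well plates, allowed to adhere overnight, then treated. Medium and compound renewed every 72 h over 15 days. Colonies fixed with 3.7% formaldehyde for 20 min, stained with 0.4% crystal violet and counted. Three experiments, each in quadruplicate, expressed as fold change versus control.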

Assay [5] deals with PC-3. Nature of the assay: Induction of reactive oxygen species generation in human PC3 cells assessed as increase in intracellular ROS level at 3 to 10 uM incubated for 3 hrs by CM-H2DCFDA staining based fluorescence microscopy analysis. Format: functional, cell-based. An outline of the steps:
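Approx. 1×10^5 PC-3 cells per well treated 3 h at 3 or 10 μM; medium replaced with 10 μM CM-H2DCFDA for 30 min in dark at 37 °C, nuclei counterstained Hoechst 33342 (1 μg/mL) 15 min at room temperature; fluorescence microscopy, percentage ROS-producing cells scored versus vehicle.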

The subject of assay [6] is PC-3. As to the kind of experiment: Induction of apoptosis in human PC3 cells assessed as decrease in mitochondrial membrane potential at 3 to 10 uM after 48 hrs by JC-1 staining based fluorescence microscopy analysis. Format: functional, cell-based. An outline of the steps:
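PC-3 cells exposed to 3 or 10 μM for 48 h, then stained with JC-1 (10 μM) for 30 min in the dark. Mitochondrial potential judged by red/green fluorescence under a fluorescence microscope.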

The subject of assay [7] is PC-3. As to the kind of experiment: Cell cycle arrest in human PC3 cells assessed as accumulation at G0/G1 phase at 3 uM measured after 48 hrs by RNase/propidium iodide staining based flow cytometry analysis (reference value: 42.59 %). Format: functional.
Assay [8] relates to PC-3. As to the kind of experiment: Cell cycle arrest in human PC3 cells assessed as accumulation at S phase at 3 uM measured after 48 hrs by RNase/propidium iodide staining based flow cytometry analysis (reference value: 22.40 %). Format: functional.
Assay [9] concerns PC-3. As to the kind of experiment: Cell cycle arrest in human PC3 cells assessed as accumulation at G2/M phase at 3 uM measured after 48 hrs by RNase/propidium iodide staining based flow cytometry analysis (reference value: 34.95 %). Format: functional.
The test system of assay [10] is PC-3. As to the kind of experiment: Cell cycle arrest in human PC3 cells assessed as accumulation at G2/M phase at 10 uM measured after 48 hrs by RNase/propidium iodide staining based flow cytometry analysis (reference value: 34.95 %). Format: functional.
Assay [11] concerns PC-3. Nature of the assay: Antimigratory activity against human PC3 cells assessed as reduction in cell migration at 3 to 10 uM measured upto 24 hrs by scratch wound healing assay. In kind it is functional, cell-based. An outline of the steps:
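Wound healing: PC-3 seeded 3 × 10^5/well, grown to a monolayer at 37 °C, 5% CO2. Scratch made with a pipette tip, detached cells washed off, then 3 or 10 μM added.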

The subject of assay [12] is PC-3. As to the kind of experiment: Antimetastatic activity against human PC3 cells assessed as inhibition of MMP-2 at 3 to 10 uM measured after 48 hrs by gelatin zymography. In kind it is functional, cell-based. The procedure, abridged: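 PC-3 monolayers scratched, then treated with 3 or 10 μM for 48 h in serum-containing medium, then 24 h in serum-free medium. Conditioned medium run non-reduced on 7.5% SDS-PAGE containing gelatin 4 mg/mL. Gel washed in 2.5% Triton X-100, incubated 24 h at 37 °C in Tris pH 7.5 with CaCl2/ZnCl2, Coomassie stained; lysis seen as clear bands.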

Assay [13] deals with PC-3. Nature of the assay: Antimigratory activity against human PC3 cells assessed as reduction in cell migration at 3 to 10 uM measured after 48 hrs by transwell assay. In kind it is functional, cell-based. An outline of the steps:
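Transwell migration through 8.0 μm polycarbonate membranes: 40,000 PC-3 cells in serum-free medium in the upper chamber with 3 or 10 μM; RPMI-1640 with 10% FBS below. After 48 h, non-migrated cells swabbed off. Migrated cells fixed in 75% ethanol for 10 min, Hoechst stained and counted per field versus DMSO.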

The subject of assay [14] is PC-3. As to the kind of experiment: Downregulation of E2F1 mRNA expression in human PC3 cells at 3 to 10 uM measured after 72 hrs by TRIzol dye based RT-PCR analysis. Format: functional, cell-based. An outline of the steps:
(§1)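 PC-3 (1.25 × 10^5/well) treated 72 h with 3 or 10 μM. Total RNA extracted with TRIzol; cDNA made from 2 μg RNA. SYBR qPCR: 95 °C 10 min, then 40 cycles of 95 °C/60 °C. Expression normalised to GAPDH by 2^-ΔΔCt; three experiments.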

The test system of assay [15] is PC-3. As to the kind of experiment: Downregulation of PCNA mRNA expression in human PC3 cells at 3 to 10 uM measured after 72 hrs by TRIzol dye based RT-PCR analysis. Format: functional, cell-based. The procedure, abridged:
as §1

Assay [16] has as its system PC-3. As to the kind of experiment: Upregulation of p21 mRNA expression in human PC3 cells at 3 to 10 uM measured after 72 hrs by TRIzol dye based RT-PCR analysis. In kind it is functional, cell-based. The procedure, abridged:
(§2)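 PC-3 cells (1.25×10^5 per well) treated 72 h at 3 or 10 μM; total RNA by TRIzol, cDNA from 2 μg; SYBR real-time PCR, 95 °C 10 min then 40 cycles 95 °C 15 s/60 °C; Ct normalised to GAPDH, relative expression by 2^-ΔΔCt; three experiments.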

The subject of assay [17] is PC-3. Nature of the assay: Upregulation of NOXA mRNA expression in human PC3 cells at 3 to 10 uM measured after 72 hrs by TRIzol dye based RT-PCR analysis. In kind it is functional, cell-based. An outline of the steps: as §2
Assay [18] has as its system PC-3. As to the kind of experiment: Downregulation of Pin1 expression in human PC3 cells at 3 to 10 uM measured after 72 hrs by Western blot analysis. In kind it is functional, cell-based. The procedure, abridged:
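Western blot: PC-3 seeded 1.25 × 10^5/well, exposed to 0.1–10 μM for 72 h. Lysed in 2× SDS buffer and sonicated; 20–25 μg protein run on 12% SDS gel, transferred to PVDF, blocked in 5% BSA/TBST. Primary antibodies overnight, secondary 1 h; ECL detection, β-actin loading control.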

Assay [19] concerns the target Peptidyl-prolyl cis-trans isomerase NIMA-interacting 1 (Homo sapiens) (UniProt Q13526). Nature of the assay: Inhibition of proteasome mediated Pin1 in human PC3 cells at 10 uM measured after 72 hrs in presence of MG132. In kind it is cell-based.

The structures appear in SMILES notation. Active and inactive are the calls of the source. The calls are words filed in the database; no cut-off is given here.

Sequence of Peptidyl-prolyl cis-trans isomerase NIMA-interacting 1 (Homo sapiens) (Q13526 whole entry): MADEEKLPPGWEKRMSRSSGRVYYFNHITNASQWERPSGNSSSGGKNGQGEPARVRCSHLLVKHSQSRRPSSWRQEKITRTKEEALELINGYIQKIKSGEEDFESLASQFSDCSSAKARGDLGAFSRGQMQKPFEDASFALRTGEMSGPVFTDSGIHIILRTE

For the molecule `COC(=O)Cc1ccc(S[C@@H]2O[C@@H]3O[C@@]4(C)CC[C@H]5[C@H](C)CC[C@@H]([C@H]2C)[C@@]35OO4)cc1`, the Activity in the assay on LNCaP is 38%; in the assay on PC-3 [1], 28%; in the assay with A-431, 35%; in the assay with A549, 68%; with PC-3 [4] it was “Dose-dependent effect”; in the assay with PC-3 [7] it was 54.49%. Also, the Activity with PC-3 [8] came to 13.26%; with PC-3 [9], 32.24%; in the assay with PC-3 [10] it was 32.19%. Also, the figures for the IC50 in the assay on PC-3 [2], with HepG2 and in the assay on MDA-MB-231 were 6.13 µM, 6.08 µM and 9.03 µM, respectively. Further, the result with PC-3 [3], in the assay on PC-3 [5], with PC-3 [6], in the assay on PC-3 [11], with PC-3 [13] and in the assay on PC-3 [14] was Active. For the same molecule, the result in the assay on PC-3 [15], in the assay on PC-3 [16], in the assay on PC-3 [17] and in the assay with PC-3 [18] was Active. In the assay with PC-3 [12], the inhibition entry was “Dose-dependent effect”. Moreover, the inhibition result in assay [19] is “inactive”.
